Data taken from ChEMBL document CHEMBL3286218, “Structure-activity relationship studies of N-methylated and N-hydroxylated spider polyamine toxins as inhibitors of ionotropic glutamate receptors” (J Med Chem, 2014).

How the values were obtained:
Format in all cases: cell-based
[1] = target: Glutamate NMDA receptor; Grin1/Grin2a (Rattus norvegicus) (UniProt P35439+Q00959); experiment: Inhibition of rat recombinant GluN1/2A expressed in Xenopus oocytes assessed as inhibition of glutamate/glycine-evoked channel current at 100 nM at holding potential of -80 mV by two-electrode voltage clamp technique
Outline: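 Single-concentration screen at 100 nM on oocytes expressing GluN1/2A (1:10 cRNA ratio), two-electrode clamp at −80 mV, rt, in frog Ringer's. Percent inhibition of current evoked by 100 μM L-glutamate plus 100 μM glycine, with compound bath-applied in Ringer's.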

[2] = target: Glutamate receptor 1 (Rattus norvegicus) (UniProt P19490); experiment: Inhibition of rat recombinant GluA1 expressed in Xenopus oocytes assessed as inhibition of glutamate-induced channel current at 100 nM at holding potential of -80 mV by two-electrode voltage clamp technique
Outline: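 Xenopus oocytes injected with GluA1_i cRNA (25 nL of 1 ng/nL), kept 2–4 days at 17 °C in Barth's medium with gentamicin. Two-electrode voltage clamp at room temperature in superfused frog Ringer's (Ba2+-containing, pH 7.6). Current evoked by 300 μM L-glutamate; test compound at 100 nM added by bath, co-applied with agonist. Percent inhibition of the evoked current recorded.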

Glutamate receptor 1 = Glutamate receptor 1 (Rattus norvegicus, UniProt P19490); experiment: Inhibition of rat recombinant GluA1 expressed in Xenopus oocytes assessed as inhibition of glutamate-induced channel current at holding potential of -80 mV by two-electrode voltage clamp technique
Outline: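 GluA1_i cRNA (25 nL at 1 ng/nL) injected into collagenase-treated oocytes, kept at 17 °C in Barth's medium (pH 7.4) with gentamicin, recorded 2−4 days later. Held at −80 mV, rt, superfused with frog Ringer's (BaCl₂, pH 7.6). Antagonist co-applied with 300 μM L-glutamate at rising concentrations. Curves from 3−8 oocytes fitted to a Hill equation for IC50.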

[3] = target: Glutamate NMDA receptor; Grin1/Grin2a (Rattus norvegicus, UniProt P35439+Q00959); experiment: Inhibition of rat recombinant GluN1/2A expressed in Xenopus oocytes assessed as inhibition of glutamate/glycine-evoked channel current at holding potential of -80 mV by two-electrode voltage clamp technique
Outline: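 Oocytes were injected with GluN1/N2A cRNA at a 1:10 ratio (25 nL at 0.5 ng/nL), incubated at 17 °C in Barth's medium with gentamicin, and recorded after 2−4 days. Clamp at −80 mV, rt, in frog Ringer's (BaCl₂, pH 7.6). Increasing antagonist was co-applied with 100 μM L-glutamate plus 100 μM glycine. IC50 came from a Hill fit over 3−8 oocytes.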

Rattus norvegicus = organism: Rattus norvegicus; experiment: Selectivity ratio of IC50 for rat recombinant GluN1/2A expressed in Xenopus oocytes to IC50 for rat recombinant GluA1 expressed in Xenopus oocytes

Chain of Glutamate receptor 1 (P19490 whole entry, the tested form may be a part): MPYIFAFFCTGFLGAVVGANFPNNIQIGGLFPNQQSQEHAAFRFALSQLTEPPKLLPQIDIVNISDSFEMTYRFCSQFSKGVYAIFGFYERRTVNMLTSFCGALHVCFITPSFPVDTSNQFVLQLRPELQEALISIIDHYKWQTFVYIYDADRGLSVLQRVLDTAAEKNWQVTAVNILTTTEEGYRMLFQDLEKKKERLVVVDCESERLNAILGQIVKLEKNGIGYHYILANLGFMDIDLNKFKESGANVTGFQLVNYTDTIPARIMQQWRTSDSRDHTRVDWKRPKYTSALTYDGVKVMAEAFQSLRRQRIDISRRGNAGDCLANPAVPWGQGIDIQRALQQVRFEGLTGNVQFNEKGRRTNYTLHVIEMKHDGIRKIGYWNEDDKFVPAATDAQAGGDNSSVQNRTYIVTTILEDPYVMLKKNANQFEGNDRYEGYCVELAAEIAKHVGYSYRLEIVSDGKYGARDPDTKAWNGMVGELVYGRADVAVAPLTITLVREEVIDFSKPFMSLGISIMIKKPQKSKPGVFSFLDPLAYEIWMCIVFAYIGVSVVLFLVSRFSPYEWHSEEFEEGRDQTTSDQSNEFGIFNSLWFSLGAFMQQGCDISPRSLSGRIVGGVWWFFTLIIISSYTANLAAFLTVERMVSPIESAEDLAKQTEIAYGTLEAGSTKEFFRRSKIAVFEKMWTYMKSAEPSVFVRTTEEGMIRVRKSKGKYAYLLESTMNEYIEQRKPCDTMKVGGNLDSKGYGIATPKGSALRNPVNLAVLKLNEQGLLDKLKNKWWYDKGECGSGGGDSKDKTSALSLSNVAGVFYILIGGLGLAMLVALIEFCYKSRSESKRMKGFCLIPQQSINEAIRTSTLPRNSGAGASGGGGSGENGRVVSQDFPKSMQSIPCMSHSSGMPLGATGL
Chain of Glutamate receptor 1 (Rattus norvegicus) (P19490 whole entry, the tested form may be a part): as above

`C[N+](C)(CCCC[C@H](N)C(=O)NCCCCCNC(=O)[C@H](CC(N)=O)NC(=O)Cc1c[nH]c2ccccc12)CCCNC(=O)[C@@H](N)CCCNC(=N)N` showed an inhibition [1] of less than 20% and an inhibition [2] greater than 40%.
Molecule `NCCCNCCCCNCCCNCCCNCCCNC(=O)Cc1c[nH]c2ccccc12` has an inhibition [1] greater than 90%.
Molecule `NCCCNCCCCNCCCNCCCNCCCNC(=O)Cc1c[nH]c2cccc(O)c12` has an inhibition [1] greater than 90%.
Work on `N=C(N)NCCC[C@H](N)C(=O)NCCCNCCCC[C@H](N)C(=O)NCCCCCNC(=O)[C@H](CC(N)=O)NC(=O)Cc1c[nH]c2ccccc12` yielded an inhibition [1] of less than 20% and an inhibition [2] of 81%.
Molecule `NCCCNCCCCNCCCNCCCNCCCNC(=O)Cc1ccc(O)cc1O` has an inhibition [1] greater than 90%.
Molecule `C[N+](C)(CCCC[C@H](N)C(=O)NCCCCCNC(=O)[C@H](CC(N)=O)NC(=O)Cc1c[nH]c2cccc(O)c12)CCCNC(=O)[C@@H](N)CCCNC(=N)N` has an IC50 (Glutamate receptor 1) of 123 nM, an inhibition [1] of less than 20% and an IC50 [3] of 3850 nM. For the same molecule, the inhibition [2] was greater than 40%.
For `NCCCNCCCCNCCCNCCCN(O)CCCNC(=O)Cc1c[nH]c2ccccc12`, the IC50 (Glutamate receptor 1) was 11 nM, the inhibition [1] was greater than 90% and the IC50 [3] was 12 nM.
Work on `CN(CCCC[C@H](N)C(=O)NCCCCCNC(=O)[C@H](CC(N)=O)NC(=O)Cc1c[nH]c2cccc(O)c12)CCCNC(=O)[C@@H](N)CCCNC(=N)N` yielded an IC50 (Glutamate receptor 1) of 52 nM, an inhibition [1] of less than 20% and an IC50 [3] of 1630 nM. It also gave an inhibition [2] greater than 40%.
`NCCCNCCCCNCCCNCCCN(O)CCCNC(=O)Cc1c[nH]c2cccc(O)c12` was tested, and the inhibition [1] was greater than 90%.
Molecule `N=C(N)NCCC[C@H](N)C(=O)NCCCNCCCC[C@H](N)C(=O)NCCCCCNC(=O)[C@H](CC(N)=O)NC(=O)Cc1c[nH]c2cccc(O)c12` has a Ratio IC50 (Rattus norvegicus) of 26, an IC50 (Glutamate receptor 1) of 15 nM and an inhibition [1] of less than 20%. For the same molecule, the IC50 [3] was 387 nM and the inhibition [2] was 84%.
With `CN(CCCC[C@H](N)C(=O)NCCCCCNC(=O)[C@H](CC(N)=O)NC(=O)Cc1c[nH]c2ccccc12)CCCNC(=O)[C@@H](N)CCCNC(=N)N` the inhibition [1] was less than 20% and the inhibition [2] was greater than 40%.
